# “Also recorded” adds a separate entry of the source.
# Tests used:
# CCRF-CEM = experiment: NCI five-dose screen, leukemia; format: cell-based; conditions: Homo sapiens
# How it was run: (§1)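 This was the NCI five-dose screen on the 60-cell-line human cancer panel, covering nine tumour types. It was given to compounds that met the single-dose criteria. GI50 is the concentration giving 50% growth inhibition, TGI the concentration giving 100% growth inhibition, and LC50 the concentration giving 50% lethality. MG-MID is the mean over all cell lines tested.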
# K-562 = experiment: NCI five-dose screen, leukemia; format: cell-based; conditions: Homo sapiens, K562
# How it was run: as §1
# MOLT-4 = experiment: NCI five-dose screen, leukemia; format: cell-based; conditions: Homo sapiens
# How it was run: as §1
# RPMI-8226 = experiment: NCI five-dose screen, leukemia; format: cell-based; conditions: Homo sapiens, RPMI-8226
# How it was run: as §1
# SR [1] = experiment: NCI five-dose screen, leukemia; format: cell-based; conditions: Homo sapiens
# How it was run: as §1
# COLO 205 = experiment: NCI five-dose screen, colon cancer; format: cell-based; conditions: Homo sapiens; for GI50: COLO 205
# How it was run: as §1
# HCC-2998 = experiment: NCI five-dose screen, colon cancer; format: cell-based; conditions: Homo sapiens; for GI50: HCC 2998
# How it was run: as §1
# HCT-116 = experiment: NCI five-dose screen, colon cancer; format: cell-based; conditions: Homo sapiens, HCT-116
# How it was run: as §1
# HCT-15 = experiment: NCI five-dose screen, colon cancer; format: cell-based; conditions: Homo sapiens; for GI50: HCT-15
# How it was run: as §1
# HT29 [2] = experiment: NCI five-dose screen, colon cancer; format: cell-based; conditions: Homo sapiens, HT-29
# How it was run: as §1
# KM12 = experiment: NCI five-dose screen, colon cancer; format: cell-based; conditions: Homo sapiens; for GI50: KM12
# How it was run: as §1
# SW-620 = experiment: NCI five-dose screen, colon cancer; format: cell-based; conditions: Homo sapiens; for GI50: SW-620
# How it was run: as §1
# SR [3] = experiment: NCI single dose; format: cell-based; conditions: Homo sapiens, read-out: percent growth inhibition
# How it was run: (§2)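 This was the NCI primary screen: test compound at one concentration of 10 μM against the 60-cell-line human cancer panel, covering leukemia, NSCLC, melanoma, colon, CNS, ovarian, renal, prostate and breast lines. The read-out was percent growth inhibition for each cell line. Compounds meeting the threshold went on to the five-dose screen.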
# 60 cancer cell lines = experiment: NCI single dose; format: cell-based, human; conditions: for GI% values, range over cell lines: 10 μM, range over the leukemia and colon cancer cell lines of Table 2; for inhibition at 10 µM: Homo sapiens, read-out: Mean percent growth inhibition (MPGI)
# How it was run: as §2
# panel of 60 cell lines = experiment: NCI five-dose screen, whole panel; format: cell-based; conditions: Homo sapiens; for GI50: read-out: Median GI50 (MG-MID); for CC50: read-out: Median LC50 (MG-MID)
# How it was run: as §1
# [4] = Cytotoxicity in normal cells; format: cell-based, human; conditions: human, WI-38 normal fibroblasts
# How it was run: (§3)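 Normal human WI-38 fibroblasts were exposed to a concentration series of test compound, with doxorubicin as positive control and three wells per concentration. IC50 came from dose–response curves averaged over two parallel experiments and is given as mean ± SEM versus untreated cells. Selectivity index = WI-38 IC50 / median GI50 from the NCI cancer panel.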
# [5] = test system: human normal fibroblasts (WI-38); experiment: Cytotoxicity in normal cells; format: cell-based; conditions: SI = WI-38 IC50/median GI50
# How it was run: as §3
# p53 = experiment: Gene expression by real time PCR in HepG2; format: cell-based; conditions: Homo sapiens, HepG2, 8 h, read-out: p53 expression, fold induction from untreated cells
# How it was run: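 HepG2 cells treated with test compound; p53 transcript measured within a panel that also covered cdk1, caspase 3, topoII and txnrd1, and expressed relative to untreated cells. Values given as mean ± SEM of two independent experiments, with significance set at p < 0.05 versus untreated cells.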
# HL-60 (TB) = experiment: cells; conditions: Homo sapiens, HL-60
# HT29 [6] = experiment: NCI single dose; format: cell-based; conditions: Homo sapiens, HT-29, read-out: percent growth inhibition
# How it was run: as §2
# [7] = test system: cyclin-dependent kinase 1 (cdk1); experiment: Gene expression by real time PCR in HepG2; format: cell-based; conditions: HepG2, approximate value in text
# [8] = test system: topoisomerase II (topoII); experiment: Gene expression by real time PCR in HepG2; format: cell-based; conditions: HepG2, approximate value in text
# [9] = test system: topoisomerase II (Topo II); experiment: Topo II concentration in HepG2 cells, sandwich ELISA; format: cell-based; conditions: HepG2, IC50 concentrations, 8 hours, ELISA (Fig. 5A)
# How it was run: (§4)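 HepG2 cells were treated with test compound, with doxorubicin as reference. Cellular p38 MAPK and Topo II protein concentrations were then measured with commercial sandwich ELISA kits. Each compound had three wells, and the experiment was run twice. Values are mean ± SEM, with significance tested against untreated cells.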
# [10] = test system: p38 mitogen-activated protein kinase (MAPK); experiment: MAPK concentration in HepG2 cells, sandwich ELISA; format: cell-based; conditions: HepG2, IC50 concentrations, 8 hours, ELISA (Fig. 5C)
# How it was run: as §4
# cleaved caspase-3 = experiment: Active cleaved caspase 3 activity in HepG2 cells; format: cell-based; conditions: HepG2 (Fig. 5B)
SMILES,GI50 (CCRF-CEM) [nM],GI50 (K-562) [nM],GI50 (MOLT-4) [nM],GI50 (RPMI-8226) [nM],GI50 (SR [1]) [nM],GI50 (COLO 205) [nM],GI50 (HCC-2998) [nM],GI50 (HCT-116) [nM],GI50 (HCT-15) [nM],GI50 (HT29 [2]) [nM],GI50 (KM12) [nM],GI50 (SW-620) [nM],"GI% values, range over cell lines (60 cancer cell lines) [%]",inhibition at 10 µM (60 cancer cell lines) [%],GI50 (panel of 60 cell lines) [nM],CC50 (panel of 60 cell lines) [µM],IC50 at 48 h [4] [µM],selectivity index (SI) [5],fold induction at 0.1 µM (p53),GI50 (HL-60 (TB)) [nM],further results
"COc1ccc(-c2ccc(-c3ccc(C(=N)N)nc3)s2)cc1.Cl [Compound 4a, 5-[5-(4-Methoxyphenyl)thiophen-2-yl]picolinamidine hydrochloride salt]",1430,1090,1900,2130,340,1890,1820,1620,1270,880,1810,430,−7.17 to −86.03,-28.8,1620,8.12,21.1 ± 3.1,13.0,1.19 ± 0.43,1780,"CC50 (COLO 205; COLO 205, read-out: LC50): 8.13 µM; CC50 (HCC-2998; HCC 2998, read-out: LC50): 6.38 µM; CC50 (HCT-15; HCT-15, read-out: LC50): 5.71 µM; CC50 (KM12; KM12, read-out: LC50): 6.03 µM; CC50 (SW-620; SW-620, read-out: LC50): 4.98 µM; inhibition at 10 µM (SR [3]): 99.7%"
"COc1ccc(-c2ccc(-c3ccc(C(=N)N)nc3)s2)cc1Cl.Cl [Compound 4b, 5-[5-(3-Chloro-4-methoxyphenyl)thiophen-2-yl]picolinamidine hydrochloride salt]",1180,900,1720,2250,580,1940,1860,1820,1570,1350,1810,1790,−7.17 to −86.03,-19.9,1730,8.31,23.7 ± 2.5,13.7,1.03 ± 0.08,1660,inhibition at 10 µM (HT29 [6]): 97.5%; magnitude of downregulation of cdk1 expression [7]: ~50%; magnitude of downregulation of topoII expression [8]: ~50%; effect on concentration of Topo II protein [9]: significant reduction; also recorded: significantly downregulate; effect on concentration of MAPK protein [10]: significant reduction; effect on activity of cleaved active caspase 3 (cleaved caspase-3): devoid of any effect
